From ChEMBL document CHEMBL3232882, “N-Acyl-phosphoramidates as potential novel form of gemcitabine prodrugs” (Bioorg Med Chem, 2014)

Assays:
[1] = tested on: CFPAC-1; assay: Cytotoxicity against human CFPAC-1 cells assessed as reduction of cell survival after 72 hrs by MTT assay; format: functional, cell-based; conditions: CFPAC-1, 72 h
In short: (§1)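 HeLa seeded at 7×10^3 and CFPAC at 10^4 per well in RPMI 1640 with 10% FCS under 5% CO2. After 24 h, exposure to compounds (aqueous 100 mM stock; final 1 mM to 1×10^-6 mM) for 72 or 96 h. MTT 2 h, formazan dissolved in 20% SDS/50% DMF pH 4.7, A570/650. Untreated cells = 100%; IC50 from dose-response curves, 2 independent experiments in triplicate.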

[2] = tested on: HeLa; assay: Cytotoxicity against human HeLa cells assessed as reduction of cell survival after 96 hrs by MTT assay; format: functional, cell-based; in short: as §1
[3] = tested on: HUVEC; assay: Cytotoxicity against HUVEC assessed as cell after 48 hrs by MTT assay; format: cell-based; conditions: Homo sapiens
In short: (§2)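 HUVEC (from fresh umbilical cords, gelatin-coated dishes, RPMI 1640 with 20% FBS, heparin, ECGF) and K562 (RPMI 1640, 10% FCS) were seeded at 7×10^3 per well. After 24 h, exposure for 48 h to compounds from 100 mM aqueous stock, final 1 mM down to 1×10^-6 mM. MTT read at 570/650 nm; untreated = 100%; IC50 from dose-response curves, mean of 2 experiments in triplicate.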

[4] = target: T1, Adenosine 5'-monophosphoramidase HINT1 (Homo sapiens, UniProt P49773); assay: Drug metabolism in human K562 cell lysate assessed as HINT-1-mediated compound formation by measuring retention time at 1 mM after 22 hrs by RP-HPLC analysis relative to control; format: ADME, cell-based; conditions: k562, 22 h, 1000 µM
T1 sequence (P49773 whole entry): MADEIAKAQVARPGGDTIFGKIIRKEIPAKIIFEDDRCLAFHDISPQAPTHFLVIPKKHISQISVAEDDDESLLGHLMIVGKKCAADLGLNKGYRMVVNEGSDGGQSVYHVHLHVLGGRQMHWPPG
In short: (§3)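 K562 lysate from confluent cells, scraped and sonicated in PBS with protease inhibitors. Substrate 1 mM in 20 mM Na-HEPES pH 7.2, 0.5 mM MgCl2, with lysate protein, 22 h at 37 °C. Quenched on ice, heat-denatured, centrifuged. Supernatant analysed by C18 RP-HPLC (0–8% acetonitrile in 0.1 M TEAB pH 7.4, 20 min) at 260 nm. Peaks integrated; products identified by co-injection; mean ± SE, at least duplicate.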

[5] = tested on: HeLa; assay: Cytotoxicity against human HeLa cells assessed as reduction of cell survival after 72 hrs by MTT assay; format: functional, cell-based; in short: as §1
[6] = target: T1, Adenosine 5'-monophosphoramidase HINT1; assay: Drug level in human K562 cell lysate treated with 1 mM gemcitabine 5'-phosphoramidate assessed as HINT-1-mediated compound formation after 22 hrs by RP-HPLC analysis relative to control; format: ADME, cell-based; conditions: k562, 22 h; in short: as §3
[7] = tested on: CFPAC-1; assay: Cytotoxicity against human CFPAC-1 cells assessed as reduction of cell survival after 96 hrs by MTT assay; format: functional, cell-based; conditions: CFPAC-1, 96 h; in short: as §1
[8] = tested on: K562; assay: Cytotoxicity against human K562 cells assessed as reduction of cell survival after 48 hrs by MTT assay; format: functional, cell-based; conditions: K562, 48 h; in short: as §2
[9] = target: T1, Adenosine 5'-monophosphoramidase HINT1; assay: Drug metabolism in human K562 cell lysate assessed as HINT-1-mediated compound dephosphorylation at 1 mM after 22 hrs by RP-HPLC analysis relative to control; format: ADME, cell-based; conditions: k562, 22 h, 1000 µM; in short: as §3
[10] = target: T2, Adenosine 5'-monophosphoramidase HINT1 (Oryctolagus cuniculus, UniProt P80912); assay: Drug metabolism assessed as recombinant rabbit HINT1-mediated hydrolysis of NH2-pdFdC to pdFdC per ug protein at 0.2 mM by RP-HPLC analysis; format: ADME; conditions: 200 µM
T2 sequence (P80912 whole entry): as the sequence (P49773 whole entry) above, with R37Q, V65A, D69A, N91K, H122N counted along it
In short: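 Recombinant Hint-1 expressed in E. coli BL21 from pSGA02-HINT, purified by AMP-agarose affinity; hydrolysis of NH2-pdFdC to pdFdC at 0.2 mM substrate, activity expressed per µg protein; products followed by RP-HPLC on C18 column with acetonitrile gradient in 0.1 M triethylammonium bicarbonate, pH 7.4, peak areas integrated.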

[11] = target: T1, Adenosine 5'-monophosphoramidase HINT1; assay: Drug metabolism in human K562 cell lysate assessed as HINT-1-mediated gemcitabine 5'-monophosphate formation at 1 mM after 22 hrs by RP-HPLC analysis relative to control; format: ADME, cell-based; conditions: k562, 22 h, 1000 µM; in short: as §3
[12] = target: T2, Adenosine 5'-monophosphoramidase HINT1; assay: Drug metabolism assessed as recombinant rabbit HINT1-mediated hydrolysis of NH2-pdFdC to pdFdC per ug protein at 1 mM by RP-HPLC analysis; format: ADME; conditions: 1000 µM
[13] = target: T1, Adenosine 5'-monophosphoramidase HINT1; assay: Drug metabolism in human K562 cell lysate assessed as HINT-1-mediated gemcitabine formation at 1 mM after 22 hrs by RP-HPLC analysis relative to control; format: ADME, cell-based; conditions: k562, 22 h, 1000 µM; in short: as §3

Row | Retention_time [4] [min] | Drug metabolism [6] | Drug metabolism [9] | Drug metabolism [10] [nmol/min/µg] | Drug metabolism [11] | Drug metabolism [12] [nmol/min/µg] | Drug metabolism [13] | SMILES | IC50 [1] [µM] | IC50 [2] [µM] | IC50 [3] [µM] | IC50 [5] [µM] | IC50 [7] [µM] | IC50 [8] [µM]
1 | 11.8 | metabolite_detected | – | – | – | – | – | Nc1ccn([C@@H]2O[C@H](CO)[C@@H](O)C2(F)F)c(=O)n1 [GEMCITABINE] | 0.47 | 0.9 | 0.003 | 10 | 0.35 | 0.05
2 | 11.1 | metabolite_detected | metabolite_detected | – | – | – | – | Nc1ccn([C@@H]2O[C@H](COP(=O)(O)O)[C@@H](O)C2(F)F)c(=O)n1 | – | – | – | – | – | –
3 | 10.6 | – | – | 0.88 | metabolite_detected | 1.88 | metabolite_detected | Nc1ccn([C@@H]2O[C@H](COP(N)(=O)O)[C@@H](O)C2(F)F)c(=O)n1 | – | – | – | – | – | –
